Screens: PubChem, several laboratories
EWS-Fli block: EWS/Fli-driven NR0B1 reporter inhibitors, primary screen, A673 cells, NR0B1 luciferase, luminescence, MLPCN library; viability-normalised; inhibition, % at 12.6 µM; actives 0.67% (n = 350,000); AID 651661, 2012;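 active means mean inhibition of at least 50% after viability correction, with every replicate also passing that limit; inconclusive means mean reaches 50% but only one of two replicates passes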;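 further: firefly luciferase signal divided by Alamar Blue viability fluorescence both relative to DMSO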
XiGFP reactiv: activators of inactive X chromosome reactivation, primary screen, imaging, XiGFP fibroblasts, GFP high-content imaging, set 2; XiGFP mouse fibroblasts, % GFP-positive cells imaging, 3 d; cells co-treated with 5-aza-dC sensitizer; scaled so ellipticine positive control = 100%; activation, % at 7.58 µM; actives 0.055% (n = 360,000);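 active means mean normalized replicate activation at least 10% and every replicate at or above 10%; inconclusive means only one of the two criteria met; inactive means mean below 10% and not all replicates reach 10%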;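 further: 0% = median of on-plate neutral control wells and 100% = ellipticine 6 µM median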
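Schedule: 3 d treatment, 15 min room-temperature fixation; system: 68-5-11 XiGFP fibroblast line; buffer or medium: DMEM plus 5-aza-dC sensitizer; control set: ellipticine 6 µM positive control; compound: one concentration, pinned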
TROY NFkB inh: inhibitors of TROY-driven NF-kB signaling, primary screen, Q293 LMP1-TROYcd cells, NF-kB luciferase, uHTS; AID 1347056, 2019; Q293 LMP1-TROYcd NF-kB luciferase reporter, 4 h; actives 0.98% (n = 360,000); inhibition, % at 10 µM;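 active means compounds whose plate-normalised and pattern-corrected inhibition of the luciferase reporter signal at the single screening dose is 50% or more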
FN deposition inh: inhibitors of fibronectin matrix deposition, primary screen, AH1F cells, Alexa488-fibronectin fluorescence, plate reader; AH1F fibroblasts, overnight; inhibition, % at 12.6 µM; actives 0.086% (n = 350,000);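 active means mean inhibition across replicates of 30% or more, regardless of how many single replicates reach that level; inconclusive means mean under 30% yet at least half of replicates reach 30%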;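 further: positive control wells lacked labelled fibronectin entirely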
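Schedule: 1 h cell adhesion before compound, then overnight fibronectin incubation; test system: AH1F fibroblast monolayer depositing Alexa488-labelled fibronectin into matrix; quantity: 10000 AH1F cells per well; probe or stimulus: fluorescent fibronectin at 24 nM final; signal: fluorescence, ex 485 nm, em 525 nm; evaluation: percent inhibition as loss of matrix-bound fibronectin fluorescence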
LGR2 inh: inhibitors of bursicon-induced LGR2 CRE-luciferase signal, primary screen, cell-based, HEK293, CRE-luciferase reporter, bursicon stimulation; Drosophila bursicon receptor LGR2 (rickets); bursicon-stimulated, 4 h; inhibition, % at 9.99 µM; actives 0.35% (n = 380,000);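 active means drop in luminescence signal, shown as inhibition above about 50% in the replicate tests, limit read from the data, passing the limit was not always enough; inconclusive means probably only some replicates passing the limit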;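 further: agonist challenge used bursicon conditioned medium at about half maximal strength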
TWEAK Fn14 block: inhibitors of TWEAK-Fn14 signaling, primary screen, luciferase reporter cells, uHTS; inhibition, % at 10 µM; actives 2% (n = 360,000); TWEAK-stimulated Fn14 reporter cells, luciferase luminescence, 8 h; in the data active means inhibition above about 50%
Numbers without * were called inactive; ? = inconclusive; . = no result shown. Sampled rows, rich in hits. Any-hit rate of the full collection: about 2.3%.

SMILES | EWS-Fli block | XiGFP reactiv | TROY NFkB inh | FN deposition inh | LGR2 inh | TWEAK Fn14 block
CN(C)/C=N/C(=S)Nc1ccc(F)cc1 | . | . | . | . | . | 88*
CCCSc1nsc(NC(=O)C(c2ccccc2)c2ccccc2)n1 | . | . | 55* | . | . | 11
Clc1ccc(-n2nnnc2Sc2ncnc3sccc23)cc1 | . | . | 70* | . | 46 | 75*
CCCCOC(=O)C1C2C=C[C@]3(CN(C(C)c4ccc(OC)cc4)C(=O)[C@H]13)O2 (stereo partly specified) | . | . | . | . | . | 89*
COc1ccccc1NC(=O)N[C@H]1CC[C@H](CCNS(=O)(=O)c2ccccc2)O[C@H]1CO | -3 | 0 | . | . | -8 | .
CC(C)NC(=O)Nc1cccc2c1O[C@H](CN(C)S(C)(=O)=O)[C@@H](C)CN(C)C2=O | . | 0 | . | 2 | . | .
C[C@H](CO)N1C[C@H](C)[C@H](CN(C)Cc2cccnc2)Oc2cc(C#CC3CCCCC3)ccc2S1(=O)=O | 34 | 1 | . | . | 4 | .
COc1ccc2c(c1)C(=O)N1[C@H]3c4cc(C)ccc4OC[C@@H]3[C@H](c3ccccc3)[C@]1(C)C(=O)N2 | 64* | 0 | 17 | 15 | 3 | 16
O=C1C=C(NCc2ccccc2)c2ccccc2C1=O | 44 | 0 | 25 | -11 | 96* | 69*
Cc1ccc(-n2ncc3c(NNC(=O)c4ccco4)ncnc32)cc1Cl | -9 | 0 | 19 | 1 | 1 | 50*
CC(=O)/C(C#N)=C1\NC(=O)C(Cc2ccccc2)S1 (stereo unspecified) | . | . | 3 | . | 9 | 64*
CCOC(=O)C1=C(C)N=c2s/c(=C3\C(=O)Nc4ccccc43)c(=O)n2C1c1ccc2c(c1)OCO2 (stereo unspecified) | . | . | 8 | 3 | . | -1
C[C@@H]1CCCCO[C@H](CN(C)C(=O)c2ccccc2)[C@@H](C)CN([C@H](C)CO)C(=O)c2cc(NS(C)(=O)=O)ccc2O1 | -9 | -1 | . | . | 6 | .
O=C(O)c1ccc(CSc2nc3ccc(N4C(=O)C5C6C=CC(C6)C5C4=O)cc3s2)cc1 (stereo unspecified) | . | 0 | 34 | 2 | 2 | 51*
O=C(NOCc1ccccc1)c1ccccc1 | -8 | 0 | -9 | -9 | 25 | 40
CC(=O)c1c(C)n([O-])c2cc(F)c(F)cc2[n+]1=O | 63* | 0 | -9 | -27 | -4 | -9
C[C@@H]1CN(C)C(=O)c2cccnc2O[C@@H]1CN(C)S(C)(=O)=O | . | 0 | . | 1 | . | .
CCOc1ccc(C(=O)Nc2cc(C)on2)cc1 | . | . | -58 | . | . | 10
COc1ccc(NC(=O)Nc2ccc3c(c2)[C@@H]2C[C@H](CC(=O)N4CCc5ccccc5C4)O[C@H](CO)[C@@H]2O3)cc1 | 5 | 0 | . | -34 | -15 | .
O=C(NCc1ccccc1)[C@H]1N[C@H]2c3ccc(-c4ccccc4)c(=O)n3C[C@H]2[C@@H]1CO | 4 | 0 | . | . | 0 | .
C[C@@H]1CCCCO[C@@H](CN(C)C(=O)c2ccccc2)[C@H](C)CN([C@@H](C)CO)C(=O)c2cc(NC(=O)c3ccncc3)ccc2O1 | 8 | 0 | . | . | 7 | .
CC(C)Cc1ccc(-c2cc3nc(NCCc4ccc(S(N)(=O)=O)cc4)ccn3n2)cc1 | -96 | 0 | 3 | -7 | 17 | 54*
CCC(C)Sc1cc(-c2nc3cc(C)ccn3c2NC2CCCCC2)ccc1OC (stereo unspecified) | 15 | 1 | -23 | -16 | -7 | -5
C[C@H](CO)N1C[C@H](C)[C@H](CN(C)Cc2ccc(Cl)c(Cl)c2)Oc2ccc(NS(=O)(=O)c3cn(C)cn3)cc2CC1=O | 65* | 0 | . | . | -3 | .
CCN(c1ccccc1)S(=O)(=O)c1ccc(NC(=O)c2nc(S(C)(=O)=O)ncc2Cl)cc1 | . | . | 70* | . | . | 88*
SMILES | EWS-Fli block | XiGFP reactiv | TROY NFkB inh | FN deposition inh | LGR2 inh | TWEAK Fn14 block
COc1ccc(/C=C2/CCC(CN3CCOCC3)C2=O)cc1 (stereo unspecified) | 57* | 0 | -18 | 8 | -9 | 66*
CCN(CC)c1ccc(Nc2nc(N3CCOCC3)c3ccccc3n2)cc1 | . | . | 35 | 2 | . | 54*
Cc1cc(CNC(=O)COc2cc(F)ccc2[N+](=O)[O-])c2ccccc2n1 | 7 | 0 | 7 | 7 | -10 | 77*
O=C(Nc1cccc(/C=C/c2nc3ccccc3c(=O)[nH]2)c1)c1ccccc1Cl | -76 | 0 | 38 | 12 | -42 | 72*
C[C@H]1CN([C@@H](C)CO)C(=O)c2cc(NC(=O)Cc3ccccc3)ccc2O[C@H]1CN(C)C(=O)Nc1ccc2c(c1)OCO2 | -5 | 0 | . | . | 13 | .
COc1ccc(NS(=O)CCCc2ccccc2)cc1 (stereo unspecified) | -1 | 0 | 42 | -8 | -9 | 54*
O=C(Nc1ccc(Oc2ccc(NC(=O)Nc3ccc([N+](=O)[O-])cc3)cc2)cc1)Nc1ccc([N+](=O)[O-])cc1 | 33 | 0 | 26 | 1 | 9 | 87*
CC(=O)N(C)C[C@@H]1Oc2ncc(-c3cccc(F)c3)cc2C(=O)N([C@H](C)CO)C[C@@H]1C | -5 | -1 | . | 2 | 20 | .
CCOc1ccc2[nH]c(=O)c(CN(CCN3CCCC3)C(=S)Nc3ccccc3OCC)cc2c1 | 55* | 0 | 10 | 2 | 3 | -15
CCC(=O)Nc1c(C#N)c2nc3ccccc3nc2n1-c1ccc(C)cc1 | 11 | 0 | 3 | 9 | -3 | 13
Cc1ccc(/C=C/C(=O)Nn2cnnc2)cc1 | . | . | -12 | . | . | 57*
Cc1noc(C)c1S(=O)(=O)Nc1ccc2c(c1)C(=O)N([C@H](C)CO)C[C@@H](C)[C@@H](CN(C)C(=O)c1ccccc1)OCCCC[C@@H](C)O2 | 4 | 0 | . | -4 | 6 | .
C#Cc1cccc(Nc2nc(NCc3ccccc3)nc3ccsc23)c1 | -39 | 0 | 4 | . | -43 | 69*
COc1ccc(CN(C)C[C@H]2OCCCC[C@H](C)Oc3ccc(NC(=O)NC(C)C)cc3C(=O)N([C@@H](C)CO)C[C@@H]2C)cc1 | 9 | 0 | . | . | -6 | .
N/C(=N\OC(=O)c1ccc(Cl)cc1)c1ccc(Cl)cc1 | . | . | -51 | . | . | -6
COc1ccc2nc3c(cc2c1)c(NC(=O)c1cccs1)nn3CC(C)C | . | . | 4 | . | . | 51*
S=C(N/N=C1\CCc2ccccc21)NC1CCCCC1 | -4 | 0 | 71* | 0 | 10 | 74*
Cc1ccccc1-c1cnc2c(c1)C(=O)N([C@@H](C)CO)C[C@@H](C)[C@@H](CN(C)Cc1cccnc1)O2 | -6 | 0 | . | . | 0 | .
CCOc1cc(/C=C2\COc3ccccc3C2=O)ccc1OCC(=O)N(C)C | 42 | 0 | 2 | 5 | 2 | 79*
